Measurements: ChEMBL document CHEMBL1132178, “5-Amino-1-(chloromethyl)-1,2-dihydro-3H-benz[e]indoles: relationships between structure and cytotoxicity for analogues bearing different DNA minor groove binding subunits” (J Med Chem, 1999)

How the values were obtained:
SK-OV-3 = assay: Tested for growth inhibition against SKOV3 tumor cell line(human ovarian).; format: functional, cell-based
How it was run: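 Log-phase cultures of 600 SKOV3 cells/well in 96-well plates, drug added after 24 h. Aerobic 4 h exposure at 37 °C under 5% CO2, then washed and regrown 5 days. Growth read by sulforhodamine B staining. IC50 is the concentration giving 50% inhibition relative to same-plate controls; average of 2–5 determinations ± SEM.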

CHO-AA8 = assay: Tested for growth inhibition against AA8 tumor cell line(chinese hamster ovary).; format: functional, cell-based, Cricetulus griseus
How it was run: (§1)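 Log-phase cultures seeded in 96-well plates (200 AA8, 300 UV4 or 50 EMT6 cells/well), drug added after 24 h. Aerobic 4 h exposure at 37 °C under 5% CO2, then washed and regrown 4 days. Cell density read by sulforhodamine B staining. IC50 is the concentration giving 50% growth inhibition versus same-plate controls; mean of 2–5 determinations ± SEM.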

UV4 = assay: The compound was tested for growth inhibition against UV4 tumor cell line(chinese hamster ovary).; format: functional, cell-based, Cricetulus griseus; how it was run: as §1
EMT6 = assay: Tested for growth inhibition against EMT6 tumor cell line(murine mammary carcinoma).; format: functional, cell-based, Mus musculus; how it was run: as §1

Row | IC50 (SK-OV-3; Homo sapiens, SK-OV-3) [nM] | Structure (SMILES) | IC50 (CHO-AA8; Cricetulus griseus, CHO-AA8) [nM] | IC50 (UV4; Cricetulus griseus, UV4) [nM] | IC50 (EMT6; Mus musculus, EMT6) [nM] | IC50 (SK-OV-3; sk-ov-3) [nM] | IC50 (CHO-AA8; cho-aa8) [nM] | IC50 (UV4; uv4) [nM] | IC50 (EMT6; emt6) [nM]
1 | 0.48 | COc1ccc2[nH]c(/C=C/C(=O)N3CC(CCl)c4c3cc(N)c3ccccc43)cc2c1 (stereo unspecified) | 0.28 | 0.22 | 0.23 |  |  |  | 
2 | 13 | CC(=O)Nc1cc(/C=C/C(=O)N2CC(CCl)c3c2cc(N)c2ccccc32)n(C)n1 (stereo unspecified) | 10.7 | 5.4 | 4.9 |  |  |  | 
3 | 4.2 | COc1cc(OCCN(C)C)c2[nH]c(C(=O)N3CC(CCl)c4c3cc(N)c3ccccc43)cc2c1 (stereo unspecified) | 3.7 | 1.9 | 1.9 |  |  |  | 
4 | 2.7 | CC(=O)Nc1ccc(/C=C/C(=O)N2CC(CCl)c3c2cc(N)c2ccccc32)cc1 (stereo unspecified) | 2.6 | 1.4 | 1.2 |  |  |  | 
5 | 3.5 | Nc1cc2c(c3ccccc13)C(CCl)CN2C(=O)c1cc2cc(NC(=O)c3cc4ccccc4o3)ccc2[nH]1 (stereo unspecified) | 2 | 1.5 | 1.3 |  |  |  | 
6 | 1.5 | CC(=O)Nc1cccc(/C=C/C(=O)N2CC(CCl)c3c2cc(N)c2ccccc32)c1 (stereo unspecified) | 2.7 | 1.5 | 0.86 |  |  |  | 
7 | 49 | CC(=O)Nc1cc(C(=O)Nc2cc(C(=O)N3CC(CCl)c4c3cc(N)c3ccccc43)nn2C)nn1C (stereo unspecified) | 374 | 253 | 212 |  |  |  | 
8 | 5.3 | COc1cc2cc(C(=O)N3CC(CCl)c4c3cc(N)c3ccccc43)[nH]c2cc1OCCN(C)C (stereo unspecified) | 3.6 | 2.1 | 2 |  |  |  | 
9 | 1.9 | CN(C)CCOc1ccc(/C=C/C(=O)N2CC(CCl)c3c2cc(N)c2ccccc32)cc1 (stereo unspecified) | 1.5 | 0.56 | 0.63 |  |  |  | 
10 |  | COc1cc2cc(C(=O)N3CC(CCl)c4c3cc(N)c3ccccc43)[nH]c2c(OC)c1OC (single isomer, unassigned; (+)) |  |  |  | 0.54 | 0.21 | 0.14 | 0.13
11 |  | COc1cc2cc(C(=O)N3CC(CCl)c4c3cc(N)c3ccccc43)[nH]c2c(OC)c1OC (single isomer, unassigned; (-)) |  |  |  | 7.9 | 14 | 2.7 | 7

Row | Structure (SMILES) | IC50 (SK-OV-3; Homo sapiens, SK-OV-3) [nM] | IC50 (CHO-AA8; Cricetulus griseus, CHO-AA8) [nM] | IC50 (UV4; Cricetulus griseus, UV4) [nM] | IC50 (EMT6; Mus musculus, EMT6) [nM] | IC50 (SK-OV-3; sk-ov-3) [nM] | IC50 (CHO-AA8; cho-aa8) [nM] | IC50 (UV4; uv4) [nM] | IC50 (EMT6; emt6) [nM]
12 | CCCC(=O)Nc1cc(/C=C/C(=O)N2CC(CCl)c3c2cc(N)c2ccccc32)n(C)c1 (stereo unspecified) | 22 | 31 | 16 | 5.9 |  |  |  | 
13 | CC(=O)Nc1ccc2[nH]c(C(=O)N3CC(CCl)c4c3cc(N)c3ccccc43)cc2c1 (stereo unspecified) | 17.3 | 12.5 | 7.6 | 5.2 |  |  |  | 
14 | COc1ccc2[nH]c(C(=O)N3CC(CCl)c4c3cc(N)c3ccccc43)cc2c1 (stereo unspecified) | 1.86 | 1.3 | 0.84 | 0.98 |  |  |  | 
15 | COc1ccc(/C=C/C(=O)N2CC(CCl)c3c2cc(N)c2ccccc32)cc1 (stereo unspecified) | 0.24 | 0.09 | 0.058 | 0.089 |  |  |  | 
16 | CN(C)CCOc1ccc2[nH]c(C(=O)N3CC(CCl)c4c3cc(N)c3ccccc43)cc2c1 (stereo unspecified) | 7 | 4.1 | 1.7 | 1.3 |  |  |  | 
17 | COc1cc2cc(C(=O)N3CC(COS(C)(=O)=O)c4c3cc(N)c3ccccc43)[nH]c2c(OC)c1OC (stereo unspecified) | 1.2 | 0.48 | 0.46 | 0.4 |  |  |  | 
18 | Nc1ccc2[nH]c(C(=O)N3CC(CCl)c4c3cc(N)c3ccccc43)cc2c1 (stereo unspecified) | 3 | 2.5 | 1.1 | 0.83 |  |  |  | 
19 | COc1cccc(/C=C/C(=O)N2CC(CCl)c3c2cc(N)c2ccccc32)c1 (stereo unspecified) | 0.68 | 0.37 | 0.42 | 0.63 |  |  |  | 
